Laboratory results taken from ChEMBL document CHEMBL4118083, “Synthesis and anti-oxidant activity evaluation of (±)-Anastatins A, B and their analogs” (Eur J Med Chem, 2017).
The source made the active and inactive calls. No cut-off for these calls is given here.

Assays:
[1] = Antioxidant activity assessed as vitamin-c equivalents of ferric ion reducing activity by measuring Fe2+ levels using Fe3+-TPTZ by FRAP assay; type: functional
In short: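 Ferric-TPTZ complex reduced to ferrous form, per earlier-described method. Calibration curve from serial dilution of vitamin C standard (100-600 […] as printed). Compound reducing power expressed as vitamin C equivalents, calculated from three independent experiments.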

PC-12 [2] = experiment: Cytoprotective activity against H2O2-induced oxidative damage in rat PC12 cells assessed as cell viability at 100 uM preincubated for 0.5 hrs followed by H2O2 addition measured after 2 hrs by MTT assay relative to control; type: functional; settings: read-out: Activity
In short: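 PC12 cells in RPMI-1640 with 10% FBS, plated at 5×10^5 per well, 24 h. Compound in DMSO added 0.5 h before 100 µM H2O2, then 2 h injury. MTT for 4 h, formazan dissolved in DMSO, OD 490 nm. Viability normalised to DMSO controls (100%). Mean of three independent experiments.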

PC-12 [3] = experiment: Cytoprotective activity against H2O2-induced oxidative damage in rat PC12 cells assessed as reduction in morphological changes by measuring membrane blebbing at 10 to 100 uM preincubated for 0.5 hrs followed by H2O2 addition measured after 2 hrs; type: functional, cell-based
In short: (§1)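 PC12 cells plated 5×10^5 cells/well and grown 24 h, then given test agent (10 and 100 µM) for 0.5 h before 100 µM H2O2 for 2 h. Controls received medium with 0.1% DMSO. Cell shrinkage and blebbing were inspected by microscopy at 200×.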

PC-12 [4] = experiment: Cytoprotective activity against H2O2-induced apoptosis in rat PC12 cells assessed as late apoptotic cells at 10 uM preincubated for 0.5 hrs followed by H2O2 addition measured after 2 hrs by Annexin V-FITC/propidium iodide staining based flow cytometry (reference value: 57.5%); type: functional
PC-12 [5] = experiment: Cytoprotective activity against H2O2-induced apoptosis in rat PC12 cells assessed as late apoptotic cells at 100 uM preincubated for 0.5 hrs followed by H2O2 addition measured after 2 hrs by Annexin V-FITC/propidium iodide staining based flow cytometry (reference value: 57.5%); type: functional
PC-12 [6] = experiment: Cytoprotective activity against H2O2-induced apoptosis in rat PC12 cells assessed as necrotic cells at 100 uM preincubated for 0.5 hrs followed by H2O2 addition measured after 2 hrs by Annexin V-FITC/propidium iodide staining based flow cytometry (reference value: 2%); type: functional
PC-12 [7] = experiment: Cytoprotective activity against H2O2-induced apoptosis in rat PC12 cells assessed as early apoptotic cells at 10 uM preincubated for 0.5 hrs followed by H2O2 addition measured after 2 hrs by Annexin V-FITC/propidium iodide staining based flow cytometry (reference value: 3.2%); type: functional
PC-12 [8] = experiment: Cytoprotective activity against H2O2-induced apoptosis in rat PC12 cells assessed as early apoptotic cells at 100 uM preincubated for 0.5 hrs followed by H2O2 addition measured after 2 hrs by Annexin V-FITC/propidium iodide staining based flow cytometry (reference value: 3.2%); type: functional
PC-12 [9] = experiment: Cytoprotective activity against H2O2-induced apoptosis in rat PC12 cells assessed as live cells at 100 uM preincubated for 0.5 hrs followed by H2O2 addition measured after 2 hrs by Annexin V-FITC/propidium iodide staining based flow cytometry (reference value: 37.3%); type: functional
PC-12 [10] = experiment: Cytoprotective activity against H2O2-induced apoptosis in rat PC12 cells assessed as live cells at 10 uM preincubated for 0.5 hrs followed by H2O2 addition measured after 2 hrs by Annexin V-FITC/propidium iodide staining based flow cytometry (reference value: 37.3%); type: functional
PC-12 [11] = experiment: Cytoprotective activity against H2O2-induced oxidative damage in rat PC12 cells assessed as reduction in morphological changes by measuring cell shrinkage at 10 to 100 uM preincubated for 0.5 hrs followed by H2O2 addition measured after 2 hrs; type: functional, cell-based; in short: as §1
PC-12 [12] = experiment: Cytoprotective activity against H2O2-induced apoptosis in rat PC12 cells assessed as necrotic cells at 10 uM preincubated for 0.5 hrs followed by H2O2 addition measured after 2 hrs by Annexin V-FITC/propidium iodide staining based flow cytometry (reference value: 2%); type: functional
PC-12 [13] = experiment: Cytotoxicity against rat PC12 cells assessed as effect on cell viability at 100 uM after 48 hrs by MTT assay; type: cell-based; settings: pc-12, 48 h
In short: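 Rat PC12 cells at 5×10^5 per well, grown 24 h, then exposed 48 h to compound in DMSO. MTT added for 4 h, formazan dissolved in DMSO, absorbance 490 nm. Viability relative to DMSO-treated controls. Triplicate tests.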

PC-12 [14] = experiment: Cytoprotective activity against H2O2-induced apoptosis in rat PC12 cells assessed as apoptotic cells at 100 uM preincubated for 0.5 hrs followed by H2O2 addition measured after 2 hrs by Annexin V-FITC/propidium iodide staining based flow cytometry (reference value: 60.7%); type: functional

SMILES | Activity [1] [mgequiv/mmol] | also measured
O=C1c2c(cc(O)c(-c3ccc(O)c(O)c3)c2O)OC1Cc1ccc(O)c(O)c1 (centres undefined) | 394 | –
O=C1/C(=C/c2ccc(O)cc2)Oc2c1c(O)cc1oc3cc(O)c(O)cc3c21 | 270 | –
O=C1/C(=C/c2ccc(O)c(O)c2)Oc2cc3oc4cc(O)c(O)cc4c3c(O)c21 | 277 | –
O=C1c2c(cc3oc4cc(O)c(O)cc4c3c2O)OC1Cc1ccccc1 (centres undefined) | 227 | –
O=C1/C(=C/c2ccc(O)c(O)c2)Oc2cc(O)c(-c3ccc(O)c(O)c3)c(O)c21 | 372 | viability at 100 µM (PC-12 [2]): 100%
O=C(O)c1cc(O)c(O)c(O)c1 [GALLIC ACID] | 333 | Activity (PC-12 [3]): Active; Activity (PC-12 [4]): 10%; Activity (PC-12 [5]): 2.1%; Activity (PC-12 [6]): 0.4%; Activity (PC-12 [7]): 2.5%; Activity (PC-12 [8]): 0.7%; Activity (PC-12 [9]): 96.7%; Activity (PC-12 [10]): 85.8%; Activity (PC-12 [11]): Active; Activity (PC-12 [12]): 1.7%
O=C1/C(=C/c2ccc(O)cc2)Oc2c1c(O)cc(O)c2-c1ccc(O)c(O)c1 | 263 | –
O=C1/C(=C/c2ccccc2)Oc2c1c(O)cc1oc3cc(O)c(O)cc3c21 | 116 | –
O=C1CC(c2ccc(O)cc2)Oc2c1c(O)cc1oc3cc(O)c(O)cc3c21 (racemic) | 224 | –
O=C1/C(=C/c2ccccc2)Oc2cc(O)c(-c3ccc(O)c(O)c3)c(O)c21 | 237 | –
O=C1c2c(O)cc3oc4cc(O)c(O)cc4c3c2OC1Cc1ccc(O)c(O)c1 (centres undefined) | 373 | –
O=C1/C(=C/c2ccc(O)c(O)c2)Oc2c1c(O)cc1oc3cc(O)c(O)cc3c21 | 260 | –
O=C1c2c(O)cc(O)c(-c3ccc(O)c(O)c3)c2OC1Cc1ccc(O)c(O)c1 (centres undefined) | 376 | viability at 100 µM (PC-12 [2]): 100%
O=c1cc(-c2ccc(O)cc2)oc2cc3oc4cc(O)c(O)cc4c3c(O)c12 | 116 | –
O=c1cc(-c2ccc(O)cc2)oc2c1c(O)cc1oc3cc(O)c(O)cc3c12 | 137 | –
O=C1CC(c2ccc(O)cc2)Oc2cc3oc4cc(O)c(O)cc4c3c(O)c21 (racemic) | 260 | –
O=C1c2c(cc3oc4cc(O)c(O)cc4c3c2O)OC1Cc1ccc(O)c(O)c1 (centres undefined) | 396 | Activity (PC-12 [13]): Toxic
O=C1/C(=C/c2ccccc2)Oc2c1c(O)cc(O)c2-c1ccc(O)c(O)c1 | 269 | –
O=C1/C(=C/c2ccc(O)c(O)c2)Oc2c1c(O)cc(O)c2-c1ccc(O)c(O)c1 | 318 | Activity (PC-12 [3]): Active; Activity (PC-12 [4]): 3.5%; Activity (PC-12 [6]): 0.4%; Activity (PC-12 [7]): 2.4%; Activity (PC-12 [9]): 95.6%; Activity (PC-12 [14]): 4.1%; Activity (PC-12 [10]): 93.6%; Activity (PC-12 [11]): Active; Activity (PC-12 [12]): 0.4%
O=C1c2c(cc3oc4cc(O)c(O)cc4c3c2O)OC1Cc1ccc(O)cc1 (centres undefined) | 253 | –
O=C1/C(=C/c2ccc(O)cc2)Oc2cc3oc4cc(O)c(O)cc4c3c(O)c21 | 264 | –
O=c1cc(-c2ccc(O)cc2)oc2cc(O)c(-c3ccc(O)c(O)c3)c(O)c12 | 276 | –
O=C1c2c(O)cc3oc4cc(O)c(O)cc4c3c2OC1Cc1ccc(O)cc1 (centres undefined) | 248 | –
O=C1/C(=C/c2ccccc2)Oc2cc3oc4cc(O)c(O)cc4c3c(O)c21 | 134 | –
O=C1/C(=C/c2ccc(O)cc2)Oc2cc(O)c(-c3ccc(O)c(O)c3)c(O)c21 | 241 | –
O=C1c2c(O)cc3oc4cc(O)c(O)cc4c3c2OC1Cc1ccccc1 (centres undefined) | 262 | –
O=c1cc(-c2ccc(O)cc2)oc2c(-c3ccc(O)c(O)c3)c(O)cc(O)c12 | 271 | –
